Common to all, as to format: functional
In test [1] the test system is Candida albicans. Nature of the test: Antifungal activity against Candida albicans ATCC 10231 assessed as growth inhibition at 15.62 ug/ml after 48 hrs by broth microdilution method. As to conditions: ATCC 10231, 48 h. A digest of the protocol:
(§1)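 CLSI M27-A3 broth microdilution in RPMI-1640. Compound stocks were made in DMSO (final at most 1%) and tested at final levels of 250 to 0.98. Inoculum was 1–5 × 10^3 CFU/mL, incubated 48 h at 30 °C in a moist, dark chamber. Growth and sterility control wells were included.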
In general terms: Broth dilution looks for growth in wells or tubes with falling amounts of substance.

Test [2] deals with Cryptococcus neoformans. The experiment in a line: Antifungal activity against Cryptococcus neoformans ATCC 32264 assessed as growth inhibition at 62.5 ug/ml after 48 hrs by broth microdilution method. As to conditions: ATCC 32264, 48 h. A digest of the protocol:
as §1

For test [3], the system named is Cryptococcus neoformans. The experiment in a line: Antifungal activity against Cryptococcus neoformans ATCC 32264 assessed as growth inhibition at 15.62 ug/ml after 48 hrs by broth microdilution method. As to conditions: ATCC 32264, 48 h. A digest of the protocol: as §1
Test [4] deals with Cryptococcus neoformans. The experiment in a line: Antifungal activity against Cryptococcus neoformans ATCC 32264 assessed as growth inhibition at 31.25 ug/ml after 48 hrs by broth microdilution method. As to conditions: ATCC 32264, 48 h. The essentials:
as §1

For test [5], the system named is Candida albicans. Nature of the test: Antifungal activity against Candida albicans ATCC 10231 assessed as growth inhibition at 125 ug/ml after 48 hrs by broth microdilution method. As to conditions: ATCC 10231, 48 h. The essentials: as §1
Test [6] relates to Cryptococcus neoformans. Nature of the test: Antifungal activity against Cryptococcus neoformans ATCC 32264 assessed as growth inhibition at 7.81 ug/ml after 48 hrs by broth microdilution method. The conditions noted are these: ATCC 32264, 48 h. The essentials: as §1
Test [7] deals with Cryptococcus neoformans. The experiment in a line: Antifungal activity against Cryptococcus neoformans ATCC 32264 assessed as growth inhibition at 125 ug/ml after 48 hrs by broth microdilution method. The conditions noted are these: ATCC 32264, 48 h. A digest of the protocol: as §1
Test [8] concerns Candida albicans. Nature of the test: Antifungal activity against Candida albicans ATCC 10231 assessed as growth inhibition at 62.5 ug/ml after 48 hrs by broth microdilution method. As to conditions: ATCC 10231, 48 h. A digest of the protocol: as §1
Test [9] relates to Candida albicans. Nature of the test: Antifungal activity against Candida albicans ATCC 10231 assessed as growth inhibition at 250 ug/ml after 48 hrs by broth microdilution method. As to conditions: ATCC 10231, 48 h. The essentials: as §1
The subject of test [10] is Candida albicans. The experiment in a line: Antifungal activity against Candida albicans ATCC 10231 assessed as growth inhibition at 7.81 ug/ml after 48 hrs by broth microdilution method. The conditions noted are these: ATCC 10231, 48 h. The essentials: as §1
The test system of test [11] is Cryptococcus neoformans. The experiment in a line: Antifungal activity against Cryptococcus neoformans ATCC 32264 assessed as growth inhibition at 250 ug/ml after 48 hrs by broth microdilution method. As to conditions: ATCC 32264, 48 h. The essentials:
as §1

In test [12] the test system is Candida albicans. Nature of the test: Antifungal activity against Candida albicans ATCC 10231 assessed as growth inhibition at 31.25 ug/ml after 48 hrs by broth microdilution method. The conditions noted are these: ATCC 10231, 48 h. The essentials:
as §1

The test system of test [13] is Cryptococcus neoformans. Nature of the test: Antifungal activity against Cryptococcus neoformans ATCC 32264 assessed as growth inhibition at 3.9 ug/ml after 48 hrs by broth microdilution method. The conditions noted are these: ATCC 32264, 48 h. The essentials: as §1
Test [14] deals with Candida albicans. Nature of the test: Antifungal activity against Candida albicans ATCC 10231 assessed as growth inhibition at 3.9 ug/ml after 48 hrs by broth microdilution method. As to conditions: ATCC 10231, 48 h. A digest of the protocol:
as §1

Test [15] relates to Cryptococcus neoformans. The experiment in a line: Antifungal activity against Cryptococcus neoformans IM 972751 clinical isolate after 48 hrs by broth microdilution method. As to conditions: IM 972751, 48 h, read-out: MIC100. A digest of the protocol:
(§2)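 Clinical isolates from the Malbrán Institute were grown on Sabouraud-chloramphenicol agar for 48 h at 30 °C, kept on Sabouraud-dextrose agar and subcultured every 15 days. M27-A3 RPMI-1640 microdilution used 1–5 × 10^3 CFU/mL, 48 h at 30 °C, OD405 read, triplicate. Endpoints MIC100, MIC80 and MIC50 were taken from % inhibition dose-response curves.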

The subject of test [16] is Cryptococcus neoformans. Nature of the test: Antifungal activity against Cryptococcus neoformans IM 972724 clinical isolate after 48 hrs by broth microdilution method. As to conditions: IM 972724, 48 h, read-out: MIC100. A digest of the protocol:
as §2

Test [17] concerns Cryptococcus neoformans. The experiment in a line: Antifungal activity against Cryptococcus neoformans IM 983040 clinical isolate after 48 hrs by broth microdilution method. The conditions noted are these: IM 983040, 48 h, read-out: MIC100. The essentials:
as §2

For test [18], the system named is Cryptococcus neoformans. Nature of the test: Antifungal activity against Cryptococcus neoformans IM 961951 clinical isolate after 48 hrs by broth microdilution method. As to conditions: IM 961951, 48 h, read-out: MIC100. A digest of the protocol: as §2
Test [19] relates to Cryptococcus neoformans. Nature of the test: Antifungal activity against Cryptococcus neoformans IM 042074 clinical isolate after 48 hrs by broth microdilution method. As to conditions: IM 042074, 48 h, read-out: MIC100. A digest of the protocol:
as §2

The subject of test [20] is Cryptococcus neoformans. The experiment in a line: Antifungal activity against Cryptococcus neoformans IM 983036 clinical isolate after 48 hrs by broth microdilution method. As to conditions: IM 983036, 48 h, read-out: MIC100. The essentials: as §2
Test [21] relates to Cryptococcus neoformans. Nature of the test: Antifungal activity against Cryptococcus neoformans IM 031631 clinical isolate after 48 hrs by broth microdilution method. The conditions noted are these: IM 031631, 48 h, read-out: MIC100. The essentials: as §2
Test [22] deals with Cryptococcus neoformans. Nature of the test: Antifungal activity against Cryptococcus neoformans ATCC 32264 after 48 hrs by broth microdilution method. As to conditions: ATCC 32264, 48 h, read-out: MIC100.

Values after ≈ are worked out from the molar mass of the structure shown.

One may read the inhibition as the change of the read-out against control, counted positive when it falls. Turning to `Cc1ccc(C2=Nc3c(N)nc(N)nc3NC(c3sc(Cl)nc3Cl)C2)cc1` (stereo not given), the inhibition at 15.62 µg/mL turned out to be 1.41% in the test on Candida albicans [1] and 4.57% in the test on Cryptococcus neoformans [3]. In addition, the inhibition at 62.5 µg/mL in the test on Cryptococcus neoformans [2] amounted to 9.2%; in the test on Candida albicans [8], 13.5%. The figures for the inhibition at 31.25 µg/mL with Cryptococcus neoformans [4] and in the test on Candida albicans [12] were 6.47% and 8.7%, respectively. Moreover, the inhibition at 125 µg/mL in the test on Candida albicans [5] came to 21.3%; with Cryptococcus neoformans [7], 18.3%. For the same compound, the inhibition at 7.81 µg/mL in the test on Cryptococcus neoformans [6] came to 0.93%; in the test with Candida albicans [10], 0%. Also, the inhibition at 250 µg/mL in the test with Candida albicans [9] is 55.5%; in the test on Cryptococcus neoformans [11], 59.1%. For the same compound, the inhibition at 3.9 µg/mL in the test with Cryptococcus neoformans [13] and with Candida albicans [14] was 0% throughout.
As for `COc1ccc(C2=Nc3c(N)nc(N)nc3NC(c3sc(Cl)nc3Cl)C2)cc1` (stereo not given), the inhibition at 15.62 µg/mL in the test on Candida albicans [1] was 15.7%; in the test on Cryptococcus neoformans [3], 7.79%. Also, the inhibition at 62.5 µg/mL was found to be 23.1% with Cryptococcus neoformans [2] and 23.2% in the test with Candida albicans [8]. Moreover, the inhibition at 31.25 µg/mL in the test on Cryptococcus neoformans [4] amounted to 13.2%; in the test with Candida albicans [12], 21.2%. Further, the figures for the inhibition at 125 µg/mL in the test on Candida albicans [5] and in the test on Cryptococcus neoformans [7] were 54.6% and 46.9%, respectively. The figures for the inhibition at 7.81 µg/mL in the test with Cryptococcus neoformans [6] and in the test with Candida albicans [10] were 6.04% and 12.4%, respectively. The inhibition at 250 µg/mL in the test with Candida albicans [9] was found to be 62.6%; in the test with Cryptococcus neoformans [11], 77.1%. Further, the inhibition at 3.9 µg/mL stood at 0% in the test on Cryptococcus neoformans [13] and 10.4% with Candida albicans [14].
Consider `COc1cc(C2=Nc3c(N)nc(N)nc3NC(c3sc(Cl)nc3Cl)C2)cc(OC)c1OC` (stereo not given), for which the inhibition at 15.62 µg/mL in the test with Candida albicans [1] is 0%; in the test with Cryptococcus neoformans [3] it was 5.52%. Moreover, the inhibition at 62.5 µg/mL is 9.28% in the test with Cryptococcus neoformans [2] and 7.26% in the test with Candida albicans [8]. In addition, the inhibition at 31.25 µg/mL in the test on Cryptococcus neoformans [4] was found to be 7.09%; with Candida albicans [12], 9.84%. For the same compound, the inhibition at 125 µg/mL in the test with Candida albicans [5] was found to be 10.5%; with Cryptococcus neoformans [7], 27.2%. Moreover, the inhibition at 7.81 µg/mL in the test on Cryptococcus neoformans [6] was determined as 2.99%; with Candida albicans [10] it was 0%. Besides, the inhibition at 250 µg/mL with Candida albicans [9] was 15%; in the test with Cryptococcus neoformans [11], 77.5%. The inhibition at 3.9 µg/mL turned out to be 1.65% with Cryptococcus neoformans [13] and 0% with Candida albicans [14].
For `C[C@@H]1[C@H](O)[C@@H](C)/C=C/C=C/C=C/C=C/C=C/C=C/C=C/[C@H](O[C@@H]2O[C@H](C)[C@@H](O)[C@H](N)[C@@H]2O)C[C@@H]2O[C@](O)(C[C@@H](O)C[C@@H](O)[C@H](O)CC[C@@H](O)C[C@@H](O)CC(=O)O[C@H]1C)C[C@H](O)[C@H]2C(=O)O` [AMPHOTERICIN B], the MIC in the test on Cryptococcus neoformans [15] is 1 µg/mL (≈ 1.08 µM); in the test on Cryptococcus neoformans [16] it was 0.25 µg/mL (≈ 0.271 µM); with Cryptococcus neoformans [17] it was 0.25 µg/mL (≈ 0.271 µM); in the test on Cryptococcus neoformans [18], 1 µg/mL (≈ 1.08 µM); in the test with Cryptococcus neoformans [19], 0.12 µg/mL (≈ 0.13 µM); in the test with Cryptococcus neoformans [20], 0.25 µg/mL (≈ 0.271 µM). Further, the MIC with Cryptococcus neoformans [21] and in the test on Cryptococcus neoformans [22] was 0.12 µg/mL (≈ 0.13 µM) throughout.

For the origin of these results see ChEMBL document CHEMBL3407460, “Synthesis of novel thiazole-based 8,9-dihydro-7H-pyrimido[4,5-b][1,4]diazepines as potential antitumor and antifungal agents” (2015).
